# Tests used:
# Conditions in all cases: stereoisomer not certain
# A0A140T8K0 = system: T1, A0A140T8K0
# T1 sequence (whole entry): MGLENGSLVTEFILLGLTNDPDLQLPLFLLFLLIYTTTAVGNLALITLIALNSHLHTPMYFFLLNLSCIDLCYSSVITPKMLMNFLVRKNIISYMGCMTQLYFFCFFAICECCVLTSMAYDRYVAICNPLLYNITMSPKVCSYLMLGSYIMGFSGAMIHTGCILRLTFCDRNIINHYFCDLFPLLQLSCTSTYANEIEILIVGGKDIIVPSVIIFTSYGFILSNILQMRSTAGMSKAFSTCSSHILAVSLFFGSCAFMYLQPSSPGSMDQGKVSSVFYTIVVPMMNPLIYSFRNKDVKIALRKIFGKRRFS
# In short: (§1)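 Values were gathered from published papers (main text and supplementary material), with extra details requested from the original authors when needed, and checked for typos and inconsistencies. Each receptor–molecule pair is called responsive (active) if the original authors judged the measured signal statistically different from baseline, and non-responsive (inactive) otherwise. Assay methods varied by source, often transient mammalian cell-line luciferase assays. Recorded details include cell line, G-protein, co-transfected protein and tags.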
# A0A140T8K4 = system: T2, A0A140T8K4
# T2 sequence (whole entry): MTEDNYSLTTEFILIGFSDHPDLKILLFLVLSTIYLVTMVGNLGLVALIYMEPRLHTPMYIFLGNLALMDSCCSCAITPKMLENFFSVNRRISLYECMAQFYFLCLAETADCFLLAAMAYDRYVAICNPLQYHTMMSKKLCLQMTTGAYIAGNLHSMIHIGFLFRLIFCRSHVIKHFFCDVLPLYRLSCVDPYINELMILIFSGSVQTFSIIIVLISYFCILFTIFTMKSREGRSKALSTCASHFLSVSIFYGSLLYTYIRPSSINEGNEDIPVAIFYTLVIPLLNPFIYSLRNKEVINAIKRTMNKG
# In short: as §1
# A0A1L1SVG7 = system: T3, A0A1L1SVG7
# T3 sequence (whole entry): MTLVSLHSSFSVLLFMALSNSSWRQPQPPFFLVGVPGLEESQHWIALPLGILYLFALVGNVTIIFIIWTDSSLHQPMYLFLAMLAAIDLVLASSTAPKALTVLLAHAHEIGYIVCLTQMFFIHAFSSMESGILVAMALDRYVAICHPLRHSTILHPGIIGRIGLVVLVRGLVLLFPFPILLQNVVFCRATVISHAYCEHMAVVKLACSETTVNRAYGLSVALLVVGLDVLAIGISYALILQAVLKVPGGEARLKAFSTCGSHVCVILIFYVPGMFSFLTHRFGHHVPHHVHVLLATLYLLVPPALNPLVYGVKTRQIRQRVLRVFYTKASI
# In short: as §1
# O10A2 H43R H207R K258T = system: O10A2 H43R H207R K258T
# In short: as §1
# O10A3 C8G = system: O10A3 C8G
# O10A3 C8G, sequence (as listed by the source): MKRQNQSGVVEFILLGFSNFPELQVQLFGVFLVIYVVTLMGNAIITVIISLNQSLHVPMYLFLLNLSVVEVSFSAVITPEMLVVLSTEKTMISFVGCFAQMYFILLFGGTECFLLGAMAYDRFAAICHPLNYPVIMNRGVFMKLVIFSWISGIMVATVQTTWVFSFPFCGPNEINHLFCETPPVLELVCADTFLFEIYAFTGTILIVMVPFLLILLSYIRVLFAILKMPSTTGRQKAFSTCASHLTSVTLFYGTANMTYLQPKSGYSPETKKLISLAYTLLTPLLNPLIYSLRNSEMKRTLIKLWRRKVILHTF
# In short: as §1
# O10A6 = system: O10A6
# O10A6, sequence (as listed by the source): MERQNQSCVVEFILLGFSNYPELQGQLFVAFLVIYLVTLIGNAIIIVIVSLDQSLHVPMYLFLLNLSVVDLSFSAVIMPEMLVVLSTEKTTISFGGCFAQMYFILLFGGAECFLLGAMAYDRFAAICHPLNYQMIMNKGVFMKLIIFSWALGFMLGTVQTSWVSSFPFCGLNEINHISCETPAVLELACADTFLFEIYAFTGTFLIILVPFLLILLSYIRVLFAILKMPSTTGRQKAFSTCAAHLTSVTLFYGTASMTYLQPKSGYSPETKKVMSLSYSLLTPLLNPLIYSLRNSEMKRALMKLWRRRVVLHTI
# In short: as §1
# O10AD G65C = system: O10AD G65C
# O10AD G65C, sequence (as listed by the source, stated change not applied): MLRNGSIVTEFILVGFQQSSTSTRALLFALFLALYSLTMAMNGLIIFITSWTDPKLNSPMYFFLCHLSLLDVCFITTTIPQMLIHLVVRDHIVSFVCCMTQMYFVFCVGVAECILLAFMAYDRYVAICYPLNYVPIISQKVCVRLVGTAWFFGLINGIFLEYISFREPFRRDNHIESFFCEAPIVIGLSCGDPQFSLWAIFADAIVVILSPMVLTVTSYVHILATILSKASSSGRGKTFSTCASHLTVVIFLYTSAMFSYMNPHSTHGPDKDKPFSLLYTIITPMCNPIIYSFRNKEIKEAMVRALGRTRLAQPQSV
# In short: as §1
# O10D3 V134A R197K = system: O10D3 V134A R197K
# In short: as §1
# O10G4 L24P V195E = system: O10G4 L24P V195E
# In short: as §1
# O10G7 A18V P19Q G20A = system: O10G7 A18V P19Q G20A
# In short: as §1
smiles,measurement,setting,value
O=Cc1ccccc1,odorant receptor agonist call,A0A140T8K0,inactive
C=CCc1ccccc1,odorant receptor agonist call,A0A140T8K4,inactive
same,odorant receptor agonist call,A0A1L1SVG7,inactive
O=CC=Cc1ccccc1,odorant receptor agonist call,A0A140T8K0,inactive
CC(C=O)Cc1ccc2c(c1)OCO2 (centres undefined),odorant receptor agonist call,A0A140T8K0,inactive
CCCCCCC(Br)C(=O)O (centres undefined),odorant receptor agonist call,A0A140T8K0,inactive
C=CCOC(=O)Cc1ccccc1,odorant receptor agonist call,A0A140T8K0,inactive
same,odorant receptor agonist call,A0A140T8K4,inactive
same,odorant receptor agonist call,A0A1L1SVG7,inactive
same,odorant receptor agonist call,O10A2 H43R H207R K258T,inactive
same,odorant receptor agonist call,O10A3 C8G,inactive
same,odorant receptor agonist call,O10A6,inactive
same,odorant receptor agonist call,O10AD G65C,inactive
same,odorant receptor agonist call,O10D3 V134A R197K,inactive
same,odorant receptor agonist call,O10G4 L24P V195E,inactive
same,odorant receptor agonist call,O10G7 A18V P19Q G20A,inactive
O=c1cc(O)c2ccccc2o1,odorant receptor agonist call,A0A140T8K0,inactive
same,odorant receptor agonist call,A0A140T8K4,inactive
same,odorant receptor agonist call,A0A1L1SVG7,inactive
CCC1CCC(=O)O1 (centres undefined),odorant receptor agonist call,A0A140T8K4,inactive
same,odorant receptor agonist call,A0A1L1SVG7,inactive
CSSC,odorant receptor agonist call,A0A140T8K0,inactive
O=Cc1ccc2c(c1)OCO2,odorant receptor agonist call,A0A140T8K0,inactive
C=C(C)C1CC=C(C=O)CC1 (centres undefined),odorant receptor agonist call,A0A140T8K0,inactive
CCCCC(Br)C(=O)O (centres undefined),odorant receptor agonist call,A0A140T8K0,inactive
Cc1ccc(OC(=O)Cc2ccccc2)cc1,odorant receptor agonist call,A0A140T8K0,inactive
OCc1ccc2c(c1)OCO2,odorant receptor agonist call,A0A140T8K0,inactive
Oc1ccccc1Br,odorant receptor agonist call,A0A140T8K0,inactive
COc1ccc(C=O)cc1,odorant receptor agonist call,A0A140T8K0,inactive

# Source: the M2OR odorant receptor database
